Assay results as given in ChEMBL document CHEMBL1148787, “Novel substituted (pyridin-3-yl)phenyloxazolidinones: antibacterial agents with reduced activity against monoamine oxidase A and increased solubility” (J Med Chem, 2007).
Values after ≈ are worked out from the molar mass of the structure shown.

Legend:
Staphylococcus aureus = experiment: Antibacterial activity against methicillin-susceptible Staphylococcus aureus AP601055; assay type: functional
How it was run: (§1)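 CLSI broth microdilution, 64 to 0.06 µg/mL, 2% DMSO final. Media: S. aureus, Mueller Hinton broth; H. influenzae, MHB plus 0.5% yeast extract, 15 µg/mL hematin, 1.5 µg/mL NAD; S. pneumoniae, MHB plus 0.65% lysed horse blood. 35 °C, aerobic (S. aureus) or 5% CO2.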

Haemophilus influenzae = experiment: Antibacterial activity against Haemophilus influenzae ATCC 51907; assay type: functional; how it was run: as §1
[1] = biological target: T1, Amine oxidase [flavin-containing] A (Homo sapiens, UniProt P21397); experiment: Inhibition of human liver MAOA expressed in yeast
T1 sequence (P21397 whole entry): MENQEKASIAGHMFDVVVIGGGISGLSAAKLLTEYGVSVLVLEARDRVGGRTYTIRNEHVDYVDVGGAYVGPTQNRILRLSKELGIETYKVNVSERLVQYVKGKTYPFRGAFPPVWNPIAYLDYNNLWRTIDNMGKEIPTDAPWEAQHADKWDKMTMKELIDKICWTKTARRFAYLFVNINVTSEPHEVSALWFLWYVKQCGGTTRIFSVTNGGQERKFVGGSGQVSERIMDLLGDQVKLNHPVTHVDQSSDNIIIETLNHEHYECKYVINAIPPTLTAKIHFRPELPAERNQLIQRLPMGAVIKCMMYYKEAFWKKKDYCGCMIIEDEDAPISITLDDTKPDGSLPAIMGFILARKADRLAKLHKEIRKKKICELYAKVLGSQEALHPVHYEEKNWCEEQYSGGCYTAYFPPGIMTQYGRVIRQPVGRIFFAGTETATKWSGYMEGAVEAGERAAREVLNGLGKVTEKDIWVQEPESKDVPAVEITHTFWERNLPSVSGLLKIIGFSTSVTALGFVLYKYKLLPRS

Streptococcus pneumoniae [2] = experiment: Antibacterial activity against linezolid-resistant Streptococcus pneumoniae; assay type: functional
How it was run: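 Broth microdilution per CLSI guidelines. Compounds were dissolved in 100% DMSO and diluted to 2% DMSO (v/v), 64 to 0.06 µg/mL, in 2.2% (w/v) Mueller Hinton broth with 0.65% (v/v) lysed horse blood. Plates were incubated at 35 °C in 5% CO2 and read at 620 nm.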

[3] = Solubility by nephelometric analysis; assay type: physicochemical
How it was run: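 Nephelometry after diluting compounds into the MAO-A assay mixture (100 mM potassium phosphate, pH 7.4).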

Streptococcus pneumoniae [4] = experiment: Antibacterial activity against penicillin-susceptible Streptococcus pneumoniae AP671401; assay type: functional; how it was run: as §1
Cytochrome P450 2C9 = Cytochrome P450 2C9 (Homo sapiens, UniProt P11712); experiment: Inhibition of human recombinant CYP2C9; assay type: ADME
Cytochrome P450 2C9, sequence (P11712 whole entry): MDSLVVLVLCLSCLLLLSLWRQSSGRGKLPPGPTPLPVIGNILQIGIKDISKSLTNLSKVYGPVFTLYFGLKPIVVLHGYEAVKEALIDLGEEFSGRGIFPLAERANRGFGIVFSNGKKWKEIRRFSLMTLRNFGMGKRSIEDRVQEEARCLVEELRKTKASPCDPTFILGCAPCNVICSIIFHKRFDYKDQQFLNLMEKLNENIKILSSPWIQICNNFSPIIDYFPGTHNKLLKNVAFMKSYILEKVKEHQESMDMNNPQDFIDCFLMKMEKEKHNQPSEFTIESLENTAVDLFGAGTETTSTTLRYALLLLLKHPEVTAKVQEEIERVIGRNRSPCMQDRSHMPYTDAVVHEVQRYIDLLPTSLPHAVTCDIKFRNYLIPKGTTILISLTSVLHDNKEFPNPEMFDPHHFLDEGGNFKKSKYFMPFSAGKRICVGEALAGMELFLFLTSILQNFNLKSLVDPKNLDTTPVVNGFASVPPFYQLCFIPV
How it was run: (§2)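 Recombinant human P450s, compound at 0.2-20 µM; fluorogenic substrates: 3-cyano-7-ethoxycoumarin (1A2), 7-methoxy-4-trifluoromethylcoumarin (2C9, 2C19), 7-methoxy-4-(aminomethyl)coumarin (2D6). Fluorescence detection; IC50 determined.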

Cytochrome P450 3A4 = Cytochrome P450 3A4 (Homo sapiens, UniProt P08684); experiment: Inhibition of human recombinant CYP3A4; assay type: ADME
Cytochrome P450 3A4, sequence (P08684 whole entry): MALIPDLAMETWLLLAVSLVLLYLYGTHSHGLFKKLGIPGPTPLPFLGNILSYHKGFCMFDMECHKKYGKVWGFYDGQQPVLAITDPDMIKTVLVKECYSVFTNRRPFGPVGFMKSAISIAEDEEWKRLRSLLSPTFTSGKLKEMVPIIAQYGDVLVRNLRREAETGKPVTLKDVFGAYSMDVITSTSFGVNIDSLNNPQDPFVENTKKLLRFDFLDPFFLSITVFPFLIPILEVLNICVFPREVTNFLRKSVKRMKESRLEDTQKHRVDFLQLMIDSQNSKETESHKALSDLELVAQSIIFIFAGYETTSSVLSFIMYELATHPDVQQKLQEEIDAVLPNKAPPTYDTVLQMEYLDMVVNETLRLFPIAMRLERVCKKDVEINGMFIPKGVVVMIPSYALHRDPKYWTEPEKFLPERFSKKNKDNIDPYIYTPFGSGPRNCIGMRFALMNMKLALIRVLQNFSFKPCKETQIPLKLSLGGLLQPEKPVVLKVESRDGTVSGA

Cytochrome P450 1A2 = biological target: T2, Cytochrome P450 1A2 (Homo sapiens, UniProt P05177); experiment: Inhibition of human recombinant CYP1A2; assay type: ADME; how it was run: as §2
T2 sequence (P05177 whole entry): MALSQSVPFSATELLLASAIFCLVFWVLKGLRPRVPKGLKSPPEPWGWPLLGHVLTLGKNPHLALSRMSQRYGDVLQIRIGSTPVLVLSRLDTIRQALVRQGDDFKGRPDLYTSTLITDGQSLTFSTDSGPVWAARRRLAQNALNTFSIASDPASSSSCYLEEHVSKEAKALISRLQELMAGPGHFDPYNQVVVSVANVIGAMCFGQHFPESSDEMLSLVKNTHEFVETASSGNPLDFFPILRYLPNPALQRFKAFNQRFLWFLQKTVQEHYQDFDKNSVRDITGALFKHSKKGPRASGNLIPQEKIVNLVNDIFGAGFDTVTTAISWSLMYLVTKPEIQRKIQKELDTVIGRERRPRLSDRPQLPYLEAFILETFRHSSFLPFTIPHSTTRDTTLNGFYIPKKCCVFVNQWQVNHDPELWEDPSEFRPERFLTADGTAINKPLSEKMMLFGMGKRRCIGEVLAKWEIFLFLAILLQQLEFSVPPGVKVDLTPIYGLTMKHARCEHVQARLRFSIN

Cytochrome P450 2D6 = Cytochrome P450 2D6 (Homo sapiens, UniProt P10635); experiment: Inhibition of human recombinant CYP2D6; assay type: ADME; how it was run: as §2
Cytochrome P450 2D6, sequence (P10635 whole entry): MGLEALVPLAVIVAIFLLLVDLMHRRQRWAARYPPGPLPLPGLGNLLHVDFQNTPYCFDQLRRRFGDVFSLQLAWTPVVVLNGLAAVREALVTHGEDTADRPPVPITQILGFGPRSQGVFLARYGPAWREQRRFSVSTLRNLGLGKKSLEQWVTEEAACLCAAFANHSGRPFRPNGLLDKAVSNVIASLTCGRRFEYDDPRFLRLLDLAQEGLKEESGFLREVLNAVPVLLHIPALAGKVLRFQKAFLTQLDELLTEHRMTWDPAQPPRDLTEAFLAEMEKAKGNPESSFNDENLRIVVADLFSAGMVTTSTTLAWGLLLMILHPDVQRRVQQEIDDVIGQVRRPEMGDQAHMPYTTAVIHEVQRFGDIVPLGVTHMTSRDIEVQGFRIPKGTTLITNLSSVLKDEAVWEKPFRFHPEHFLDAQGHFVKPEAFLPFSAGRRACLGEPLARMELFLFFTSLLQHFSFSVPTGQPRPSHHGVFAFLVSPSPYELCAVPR

Cytochrome P450 2C19 = Cytochrome P450 2C19 (Homo sapiens, UniProt P33261); experiment: Inhibition of human recombinant CYP2C19; assay type: ADME; how it was run: as §2
Cytochrome P450 2C19, sequence (P33261 whole entry): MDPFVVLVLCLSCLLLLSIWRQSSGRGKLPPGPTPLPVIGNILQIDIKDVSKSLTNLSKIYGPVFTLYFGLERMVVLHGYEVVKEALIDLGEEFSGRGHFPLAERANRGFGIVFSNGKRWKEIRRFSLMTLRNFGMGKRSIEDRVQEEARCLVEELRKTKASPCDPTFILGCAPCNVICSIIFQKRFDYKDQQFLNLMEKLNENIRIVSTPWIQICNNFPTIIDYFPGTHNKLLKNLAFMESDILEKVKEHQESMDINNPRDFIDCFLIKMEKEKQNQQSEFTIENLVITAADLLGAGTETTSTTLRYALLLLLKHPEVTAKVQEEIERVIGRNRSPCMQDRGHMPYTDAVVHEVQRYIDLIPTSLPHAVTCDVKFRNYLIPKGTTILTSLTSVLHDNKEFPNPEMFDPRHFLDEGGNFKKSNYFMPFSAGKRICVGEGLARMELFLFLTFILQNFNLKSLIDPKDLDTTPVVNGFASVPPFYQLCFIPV

Homo sapiens = species on record: Homo sapiens; experiment: Protein binding in human plasma; conditions: read-out: PPB (converted)
[5] = Clearance in Wistar rat at 10 mg/kg, iv; assay type: ADME, organism-based; parameters: dose 10 mg/kg, route intravenous; conditions: in vivo
How it was run: (§3)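 Groups of three Wistar Han rats; bolus injection via cannulated jugular vein at 2 or 10 mg/kg. Serial 200 µL whole-blood samples at time intervals; plasma levels by LC-MS/MS; parameters by noncompartmental analysis.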

[6] = AUC in Wistar rat at 10 mg/kg, iv; assay type: ADME, organism-based; parameters: dose 10 mg/kg, route intravenous; conditions: plasma; how it was run: as §3
[7] = Volume of distribution in Wistar rat at 10 mg/kg, iv; assay type: ADME, organism-based; parameters: dose 10 mg/kg, route intravenous; conditions: in vivo, read-out: Vdss; how it was run: as §3
[8] = Half life in Wistar rat at 10 mg/kg, iv; assay type: ADME, organism-based; parameters: dose 10 mg/kg, route intravenous; conditions: in vivo; how it was run: as §3
[9] = Oral bioavailability in Wistar rat at 10 mg/kg, po; assay type: ADME, organism-based; conditions: in vivo
How it was run: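 Wistar Han rats, groups of three; 10 mg/kg given by oral gavage, compared against iv dosing. Serial whole-blood sampling, plasma drug by LC-MS/MS, noncompartmental pharmacokinetic analysis.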

| Compound | MIC (Staphylococcus aureus) | MIC (Haemophilus influenzae) | Ki [1] | MIC (Streptococcus pneumoniae [2]) | solubility kinetic [3] | MIC (Streptococcus pneumoniae [4]) | IC50 (Cytochrome P450 2C9) | IC50 (Cytochrome P450 3A4) | IC50 (Cytochrome P450 1A2) | IC50 (Cytochrome P450 2D6) | IC50 (Cytochrome P450 2C19) | fraction unbound (Homo sapiens) | clearance [5] | AUC [6] | Vd [7] | half-life [8] | bioavailability [9] |
| --- | --- | --- | --- | --- | --- | --- | --- | --- | --- | --- | --- | --- | --- | --- | --- | --- | --- |
| CN(C)CC(O)c1ccc(-c2ccc(N3C[C@H](Cn4ccnn4)OC3=O)cc2F)cn1 (some centres not stated) | 4 µg/mL (≈ 9.38 µM) | 4 µg/mL (≈ 9.38 µM) | > 178 µM | 2 µg/mL (≈ 4.69 µM) | > 400 µM | 0.25 µg/mL (≈ 0.586 µM) | – | – | – | – | – | – | – | – | – | – | – |
| O=C1O[C@@H](Cn2ccnn2)CN1c1ccc(-c2ccc(CO)nc2)c(F)c1 | 0.25 µg/mL (≈ 0.677 µM) | 1 µg/mL (≈ 2.71 µM) | – | 1 µg/mL (≈ 2.71 µM) | 100 µM (≈ 36.9 µg/mL) | 0.13 µg/mL (≈ 0.352 µM) | > 20 µM | > 20 µM | > 20 µM | > 20 µM | > 20 µM | – | – | – | – | – | – |
| O=C1O[C@@H](Cn2ccnn2)CN1c1ccc(-c2ccc(C(O)CN3CCOCC3)nc2)c(F)c1 (some centres not stated) | 1 µg/mL (≈ 2.13 µM) | 4 µg/mL (≈ 8.54 µM) | – | 2 µg/mL (≈ 4.27 µM) | > 400 µM | 0.25 µg/mL (≈ 0.534 µM) | – | – | – | – | – | 0.67 | – | – | – | – | – |
| CO[C@@H](C)c1ccc(-c2ccc(N3C[C@H](Cn4ccnn4)OC3=O)cc2F)cn1 | 1 µg/mL (≈ 2.52 µM) | 16 µg/mL (≈ 40.3 µM) | 2.5 µM | 4 µg/mL (≈ 10.1 µM) | > 400 µM | 0.25 µg/mL (≈ 0.629 µM) | – | – | – | – | – | – | – | – | – | – | – |
| Cc1cn(CC(=O)c2ccc(-c3ccc(N4C[C@H](Cn5ccnn5)OC4=O)cc3F)cn2)cn1 | 0.5 µg/mL (≈ 1.08 µM) | 2 µg/mL (≈ 4.33 µM) | > 5.6 µM | 0.5 µg/mL (≈ 1.08 µM) | 12.5 µM (≈ 5.77 µg/mL) | < 0.06 µg/mL | > 20 µM | > 20 µM | > 20 µM | > 20 µM | > 20 µM | 0.31 | > 100 mL/min/kg | – | – | – | – |
| CC(C)(O)c1ccc(-c2ccc(N3C[C@H](Cn4ccnn4)OC3=O)cc2F)cn1 | 1 µg/mL (≈ 2.52 µM) | 8 µg/mL (≈ 20.1 µM) | 6 µM | 2 µg/mL (≈ 5.03 µM) | 200 µM (≈ 79.5 µg/mL) | 0.25 µg/mL (≈ 0.629 µM) | – | – | – | – | – | – | – | – | – | – | – |
| CN1CCN(CCCC(=O)c2ccc(-c3ccc(N4C[C@H](Cn5ccnn5)OC4=O)cc3F)cn2)CC1 | 1 µg/mL (≈ 1.97 µM) | 8 µg/mL (≈ 15.8 µM) | 10.5 µM | 0.5 µg/mL (≈ 0.985 µM) | > 400 µM | < 0.06 µg/mL | – | – | – | – | – | 0.5 | – | – | – | – | – |
| O=C1O[C@@H](Cn2ccnn2)CN1c1ccc(-c2ccc(C(O)CO)nc2)c(F)c1 (some centres not stated) | 0.25 µg/mL (≈ 0.626 µM) | 1 µg/mL (≈ 2.5 µM) | – | 1 µg/mL (≈ 2.5 µM) | > 400 µM | < 0.06 µg/mL | – | – | – | – | – | 0.54 | 43 mL/min/kg | 3900 ng·h/mL | 1 L/kg | 27 min | – |
| O=C(CC1CCNCC1)c1ccc(-c2ccc(N3C[C@H](Cn4ccnn4)OC3=O)cc2F)cn1 | 1 µg/mL (≈ 2.15 µM) | 8 µg/mL (≈ 17.2 µM) | 28 µM | 0.5 µg/mL (≈ 1.08 µM) | > 400 µM | 0.13 µg/mL (≈ 0.28 µM) | – | – | – | – | – | – | 196 mL/min/kg | 800 ng·h/mL | 15 L/kg | 144 min | – |
| C[C@H](O)c1ccc(-c2ccc(N3C[C@H](Cn4ccnn4)OC3=O)cc2F)cn1 | 0.5 µg/mL (≈ 1.3 µM) | 2 µg/mL (≈ 5.22 µM) | 5.9 µM | 1 µg/mL (≈ 2.61 µM) | > 400 µM | < 0.06 µg/mL | – | – | – | – | – | – | 25 mL/min/kg | 6700 ng·h/mL | 1.3 L/kg | 60 min | 100% |
| O=C1O[C@@H](Cn2ccnn2)CN1c1ccc(-c2ccc(C(O)C3CCNCC3)nc2)c(F)c1 (some centres not stated) | 64 µg/mL (≈ 141 µM) | 64 µg/mL (≈ 141 µM) | 136 µM | 32 µg/mL (≈ 70.7 µM) | > 400 µM | 4 µg/mL (≈ 8.84 µM) | – | – | – | – | – | – | – | – | – | – | – |
| O=C1O[C@@H](Cn2ccnn2)CN1c1ccc(-c2cccnc2)c(F)c1 | 0.25 µg/mL (≈ 0.737 µM) | 2 µg/mL (≈ 5.89 µM) | < 0.3 µM | 1 µg/mL (≈ 2.95 µM) | 12.5 µM (≈ 4.24 µg/mL) | < 0.06 µg/mL | > 20 µM | 6.8 µM | > 20 µM | 6.6 µM | > 20 µM | – | – | – | – | – | – |
